Experiments:
[1] = molecular target: Cyclin-dependent kinase (Homo sapiens) (UniProt P06493+P11802+P24941+Q00535+Q00534+P50613+Q00526+Q00536+Q07002+P49336+Q00537+P21127+Q96Q40+Q9BWU1+O94921+P50750+Q15131+Q14004+Q8IZL9+Q9NYV4); assay: Share of MOE computational kinase hits for CDK
[2] = molecular target: Cyclin-dependent kinase 11B (Homo sapiens) (UniProt P21127); assay: Inhibition of human CDK11 (1 to 360 amino acid residues) assessed as enzyme activity at 10 uM by KINOMEScan assay expressed in bacterial system assessed as enzyme activity at 10 uM by KINOMEScan assay; design: scale not given: the % may be the effect or the level left
Outline: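 Commercial KINOMEscan binding panel of 100 kinases, test compound at 10 μM. Results are primary-screen binding interactions expressed as % Ctrl = (test compound signal − positive control signal)/(negative control signal − positive control signal) × 100. Lower % Ctrl means stronger binding.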

[3] = molecular target: Non-receptor tyrosine-protein kinase TYK2 (Homo sapiens) (UniProt P29597); assay: Inhibition of human TYK2 JH1 catalytic domain (877 to 1187 amino acid residues) assessed as enzyme activity at 10 uM by KINOMEScan assay; design: scale not given: the % may be the effect or the level left
Outline: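 Single-concentration competition binding screen (KINOMEscan) across a 100-kinase panel at 10 μM. Primary binding read-out is reported as % of control: (test signal − positive-control signal)/(negative-control signal − positive-control signal) × 100. Lower values indicate stronger binding.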

Sequence of Non-receptor tyrosine-protein kinase TYK2 (Homo sapiens) (P29597 whole entry, the tested form may be a part): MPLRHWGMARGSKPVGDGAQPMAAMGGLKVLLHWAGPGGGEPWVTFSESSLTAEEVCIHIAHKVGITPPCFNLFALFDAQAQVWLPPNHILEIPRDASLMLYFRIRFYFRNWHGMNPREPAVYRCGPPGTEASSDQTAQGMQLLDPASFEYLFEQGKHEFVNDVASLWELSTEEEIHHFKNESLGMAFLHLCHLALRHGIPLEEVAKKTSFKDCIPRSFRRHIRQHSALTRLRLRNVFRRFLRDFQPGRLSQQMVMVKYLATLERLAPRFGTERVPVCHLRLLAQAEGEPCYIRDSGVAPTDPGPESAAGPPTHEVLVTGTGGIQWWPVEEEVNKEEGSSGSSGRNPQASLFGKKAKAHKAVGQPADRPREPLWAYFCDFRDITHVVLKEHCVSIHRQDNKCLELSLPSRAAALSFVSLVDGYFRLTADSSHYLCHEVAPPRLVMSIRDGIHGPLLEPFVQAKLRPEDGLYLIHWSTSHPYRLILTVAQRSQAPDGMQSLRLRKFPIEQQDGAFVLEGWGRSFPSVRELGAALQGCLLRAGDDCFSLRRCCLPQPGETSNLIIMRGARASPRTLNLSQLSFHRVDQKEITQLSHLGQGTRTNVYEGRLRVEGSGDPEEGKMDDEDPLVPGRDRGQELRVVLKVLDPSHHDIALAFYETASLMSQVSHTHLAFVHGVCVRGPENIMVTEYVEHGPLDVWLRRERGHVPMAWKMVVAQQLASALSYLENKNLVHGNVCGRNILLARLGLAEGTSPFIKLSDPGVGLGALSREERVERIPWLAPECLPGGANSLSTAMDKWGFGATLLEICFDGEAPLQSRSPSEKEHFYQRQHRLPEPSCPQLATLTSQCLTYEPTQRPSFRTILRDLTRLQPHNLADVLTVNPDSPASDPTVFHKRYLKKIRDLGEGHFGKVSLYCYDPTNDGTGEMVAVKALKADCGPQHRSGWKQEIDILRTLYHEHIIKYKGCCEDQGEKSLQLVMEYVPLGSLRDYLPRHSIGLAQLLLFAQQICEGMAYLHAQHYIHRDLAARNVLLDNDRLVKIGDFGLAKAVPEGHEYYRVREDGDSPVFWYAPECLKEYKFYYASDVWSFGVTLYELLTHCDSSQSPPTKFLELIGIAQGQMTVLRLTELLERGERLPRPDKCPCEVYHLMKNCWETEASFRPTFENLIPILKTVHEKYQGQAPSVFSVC
Sequence of Cyclin-dependent kinase 11B (Homo sapiens) (P21127 whole entry, the tested form may be a part): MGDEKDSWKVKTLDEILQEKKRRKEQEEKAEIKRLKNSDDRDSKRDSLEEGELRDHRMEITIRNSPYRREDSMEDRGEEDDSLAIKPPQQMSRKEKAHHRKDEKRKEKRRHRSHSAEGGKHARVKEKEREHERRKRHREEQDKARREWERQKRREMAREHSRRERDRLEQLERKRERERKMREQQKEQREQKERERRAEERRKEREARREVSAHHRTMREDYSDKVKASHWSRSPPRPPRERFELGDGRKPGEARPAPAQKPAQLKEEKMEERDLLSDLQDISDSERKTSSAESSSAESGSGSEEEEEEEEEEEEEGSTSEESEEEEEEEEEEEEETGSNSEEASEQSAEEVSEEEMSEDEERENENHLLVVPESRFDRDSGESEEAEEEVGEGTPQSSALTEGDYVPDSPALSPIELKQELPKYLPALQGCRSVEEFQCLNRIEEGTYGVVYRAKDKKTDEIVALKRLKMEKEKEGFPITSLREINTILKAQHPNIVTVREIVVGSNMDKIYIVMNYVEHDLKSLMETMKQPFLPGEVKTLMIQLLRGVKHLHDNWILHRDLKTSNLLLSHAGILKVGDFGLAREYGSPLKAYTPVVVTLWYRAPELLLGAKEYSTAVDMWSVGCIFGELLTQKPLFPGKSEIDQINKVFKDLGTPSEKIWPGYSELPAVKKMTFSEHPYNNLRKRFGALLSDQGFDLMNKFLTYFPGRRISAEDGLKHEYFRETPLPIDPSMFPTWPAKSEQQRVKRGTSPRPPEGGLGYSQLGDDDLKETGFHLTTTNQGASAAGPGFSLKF

O=C1C2=C(C(=O)c3c(O)ccc(O)c31)[C@@H](O)[C@@H](O)[C@@H](O)C2
% of MOE kinase hits [1]: 7% | Activity [2]: 86% | Activity [3]: 57%

Reference: ChEMBL document CHEMBL3808372, “Identification of quinones as novel PIM1 kinase inhibitors” (Bioorg Med Chem Lett, 2016)
